The values below come from article PMC3734847 (Integrative biology : quantitative biosciences from nano to …, 2012).

One data set deals with Tu212 SCC cells. The experiment in a line: Neutral Red dye cell viability. It counts as cell-based, human. The method, boiled down:
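Tu212 cells grown in DMEM/F12 with 10% FBS, penicillin/streptomycin and 2 mM L-glutamine at 37°C, 5% CO2. Plated in 96 wells and left overnight to adhere. Test compound (0–20 μM) or 0.1% DMSO vehicle added in triplicate. Neutral Red (50 μg/mL in fresh medium) added for 30 min at 37°C, then two PBS washes. Dye eluted with 0.5 N HCl/35% ethanol and read at OD570. Blank subtracted and triplicates averaged.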

Data set [1] concerns Tu212 SCC xenografts. As to the kind of experiment: H & E staining and immunohistochemistry of xenograft tumor tissues. It counts as in vivo, athymic nude mice.
Data set [2] has as its system Tu212 SCC xenografts. The experiment in a line: EF31 i.p. therapy of Tu212 SCC xenografts in female athymic nude mice. It counts as in vivo.
Data set [3] in a line: Pharmacokinetic study of EF31 i.p. in mice. The conditions noted are these: mouse; for AUC(0-inf) / Vd/F / half-life / Cmax / Tmax: male, ND4 Swiss Webster, plasma, ip; for Cmax / Tmax: mouse plasma; for Tmax: DMSO/0.5% CMC (10%/90%). It counts as in vivo, ND4 Swiss Webster mice. The method, boiled down:
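Male ND4 Swiss Webster mice (25–30 g) got one i.p. dose of 12.5 or 25 mg/kg in 10% DMSO/0.5% CMC. One submandibular blood sample per mouse, under ketamine/xylazine, at 0.08, 0.25, 0.5, 1, 2, 3, 4 or 6 h (n=3/time point). Heparinized plasma stored at −80°C, deproteinated with acetonitrile and run on LC/MS/MS with internal standard.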

The nature of data set [4]: Aqueous solubility by laser nephelometry. It counts as physicochemical. The following applies: phosphate buffered saline with 1% DMSO, pH 7.4.
In the next data set the test system is NF-κB signaling pathway. The experiment in a line: Western blotting of xenograft tumor extracts for the NF-κB signaling pathway. It counts as in vivo, athymic nude mice. The following applies: 6 weeks, Western blot. The method, boiled down:
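Tu212 cells (2 × 10^6) implanted s.c. in female athymic nude mice. Mice (n=10/group) dosed i.p. once daily, 5 days/week, with test compound at 12.5 or 25 mg/kg, or with vehicle (0.5% CMC/10% DMSO in water). Tumors lysed in RIPA buffer with protease inhibitors for 30 min on ice, then cleared at 13,000 rpm for 15 min at 4°C. 100 μg protein run on 10% SDS-PAGE and transferred to PVDF.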
On the technique in general: Immunoblotting shows a protein as a band on a membrane.

Data set [5] is described as follows: Serum chemistry profile and pathologic examination of normal organs. It counts as in vivo, mice. The following applies: 12.5 and 25 mg/kg i.p.
Setting [6] is: 12.5 mg/kg, 12.5 mg/kg i.p. single dose.
[7] abbreviates: 25 mg/kg, 25 mg/kg i.p. single dose.
The mark [8] stands for this setting: 12.5 and 25 mg/kg i.p., dose-dependent.

A word on the IC50: it is the concentration that gives 50% inhibition. In general, AUC(0-inf) refers to total exposure, with the tail of the curve extrapolated. A lower AUC(0-inf) goes with low exposure. Broadly, the Vd/F is the volume of distribution divided by bioavailability. One may read the half-life as how long it takes for the measured level to halve. Low readings indicate rapid decline, high ones slow decline. Broadly, the Cmax is the peak of the concentration-time curve. Usually Tmax stands for the time from dosing to the highest level. Broadly, the solubility is how much of the substance goes into solution per volume. Higher therefore signals a readily soluble substance.

“And” between values parts separate entries of the source, which are not always exact repeats. Equal entries are not always repeated. “Also recorded” adds a separate entry of the source. Where two headings read alike, the source gives them in different places.

For the compound `O=C1/C(=C/c2ccccc2F)CNC/C1=C\c1ccccc1F` [EF24, reference compound], the IC50 in the data set on Tu212 SCC cells (read-out: IC50, viable cells, Tu212 cells, Neutral Red Dye assay, 0–20 μM, triplicate, 48 hours (Fig. 1 legend; methods: 72 h)) turned out to be 8 µM.
Consider `O=C1C(=Cc2ccccn2)CNCC1=Cc1ccccn1` [EF31, 3,5-bis(2-pyridinylmethylidene)-4-piperidone], for which the “degree of IHC staining of phosphorylated IκBα in tumors” value with Tu212 SCC xenografts [1] (0, 12.5 and 25 mg/kg i.p. daily 5 days a week for 5 weeks) was “stronger in tumors treated at 25 mg/kg than 12.5 mg/kg, which is stronger than that in the control”. In addition, in the data set with Tu212 SCC xenografts [1] (25 mg/kg i.p. daily 5 days a week for 5 weeks), the “H & E staining of tumor tissues” value is on record as “tumor cells are replaced with fibrous scar tissue”. For the same compound, in the data set on Tu212 SCC xenografts [2] (12.5 mg/kg i.p. once/day 5 days/week, n = 10, p < 0.05–0.01), the “tumor size vs vehicle control” value was “reduced tumor size significantly”. The “dose relative to maximally tolerated dose (MTD)” value in the data set on Tu212 SCC xenografts [2] (25 mg/kg i.p.) is given as “may be above the maximally tolerated dose”. Further, in the data set on Tu212 SCC xenografts [2] (25 mg/kg i.p. group, n = 10), the “animals died, apparently due to treatment” value is “three”. Moreover, the “tumor size / tumor growth vs vehicle control” value in the data set with Tu212 SCC xenografts [2] (25 mg/kg i.p. once/day 5 days/week, n = 10, p < 0.05–0.01) is reported as “inhibited tumor growth almost completely; also recorded: reduced tumor size significantly”. For the same compound, in the data set with Tu212 SCC xenografts [2] (25 mg/kg i.p., on average, regained as treatment continued), the “temporary reduction of body weight” value is recorded as ~ 10%. In addition, the “suppression of tumor growth, dose dependence” value in the data set on Tu212 SCC xenografts [2] (12.5 and 25 mg/kg i.p. daily 5 days a week for over one month) is recorded as “dose-dependent suppression of tumor growth”. For the same compound, the IC50 in the data set with Tu212 SCC cells (Homo sapiens, TU212, read-out: IC50, viable cells) amounted to 7 µM. In data set [3] (12.5 mg/kg), the area under the curve AUC(0-inf) amounted to 3390 ng·h/mL, the Vd/F amounted to 11.5 L/kg and the half-life was 2.2 h. For the same compound, in data set [3] (setting [6]), the highest level (Cmax) was 1070 ng/mL and the time of peak concentration (Tmax) was 0.25 h. For the same compound, in data set [3] (25 mg/kg), the total exposure AUC(0-inf) worked out at 7770 ng·h/mL, the Vd/F was found to be 11.1 L/kg and the half-life is 2.4 h. For the same compound, in data set [3] (setting [7]), the peak level (Cmax) was 2130 ng/mL and the Tmax is 0.5 h. In addition, the “estimated volumes of distribution” value in data set [3] (12.5 and 25 mg/kg i.p.) was ~ 11 L/kg. In addition, in data set [4], the solubility at 90 min is 13 µg/mL and 47 µM. Also, in the data set on NF-κB signaling pathway (25 mg/kg i.p.), the “level of phosphorylated IKKα in tumors vs control” value was “reduced” and the “level of total IKKα in tumors vs control” value is “increased in a dose-dependent manner”. Also, in the data set on NF-κB signaling pathway (12.5 and 25 mg/kg i.p.), the “level of IκBα phosphorylated at serine 32 and 36 in tumors” value was “increased”; the “level of phosphorylated IKKβ in tumors” value is listed as “reduced”. For the same compound, in the data set on NF-κB signaling pathway (setting [8]), the “level of phosphorylated NF-κB p65 at Ser276 in tumors” value is “decreased”, the “level of total IKKβ in tumors” value is recorded as “increased”, the “level of total IκBα in tumors” value is given as “decreased” and the “level of total p65 in tumors” value is given as “decreased”. For the same compound, in data set [5] (n = 5/group), the “pathologic examination (hematoxylin-eosin) of liver, kidneys, lungs and spleen” value is listed as “normal”. The serum chemistry profile entry in data set [5] (treated mice, normal values from the University of Minnesota) is recorded as “all within the normal values”.
